Assay results published in PMC7127609 (Cancer Letters, 2002).
Read-outs that look alike come from different tables or passages of the source.

Columns and labels:
U937 cells [1] = test: Cell growth assay; type: cell-based, human; conditions: for IC50: Homo sapiens, U-937, read-out: IC50p (50% inhibition of cell proliferation)
In short: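 U937 cells seeded at 5×10^4 cells/ml in RPMI 1640 with 10% FBS and 2 mM glutamine, then grown with graded test compound levels at 37 °C, 5% CO2. Hemocytometer counts on days 3–5, trypan blue viability. IC50p taken from a day-3 inhibition-versus-concentration plot. Efflux arm: MRP inhibitor at 10 μM added with test compound (145 or 13 μM final), counted day 4, two quadruplicate experiments, paired t-test.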

K562 cells = test: Cell growth assay; type: cell-based, human; conditions: for IC50: Homo sapiens, K562, read-out: IC50p (50% inhibition of cell proliferation); for % of inhibition of cell proliferation: 4th day
U937 cells [2] = conditions: cited from earlier work
leucine aminopeptidase = conditions: cited from earlier work

IC50 (U937 cells [1])	IC50 (K562 cells)	change of IC50p with time of incubation (K562 cells; K562, 3rd, 4th and 5th days, Fig. 1)	Compound	% of inhibition of cell proliferation (K562 cells; K562, 580 μM bestatin or 26 μM actinonin + verapamil (30 μM))	IC50 (U937 cells [2]; read-out: IC50p, ref 3)	IC50 (U937 cells [2]; read-out: IC50p, ref 6, 12)	IC50 (U937 cells [2]; read-out: IC50p, ref 11)	% of inhibition of cell proliferation (U937 cells [1]; U937, 145 μM bestatin or 13 μM actinonin + MK-571 (10 μM), 4th day)	% of inhibition of cell proliferation (K562 cells; K562, 580 μM bestatin or 26 μM actinonin + MK-571 (10 μM))	% of inhibition of cell proliferation (K562 cells; K562, 580 μM bestatin or 26 μM actinonin + MK-571 (30 μM))	Ki (leucine aminopeptidase)	antiproliferative effect on U937 cells (U937 cells [1]; U937, 10 μM)
11 µM	19 µM		CCCCC[C@H](CC(=O)NO)C(=O)N[C@H](C(=O)N1CCC[C@H]1CO)C(C)C [Actinonin]	78.0±6.6%								
108 µM	466 µM	increased significantly	CC(C)C[C@H](NC(=O)[C@@H](O)[C@H](N)Cc1ccccc1)C(=O)O [Bestatin]		58 µM	~150 µM	8 µM	87.4±4.1%	66.0±3.7%	73.6±3.4%	0.02 µM	
			COc1ccc(CCN(C)CCCC(C#N)(c2ccc(OC)c(OC)c2)C(C)C)cc1OC (centres unmarked) [Verapamil, verapamil]									exhibits an antiproliferative effect
